Activity calls are given as the source filed them. No cut-off for these calls is given here.
Columns and labels:
[1] = Anticonvulsant potency ratio expressed as ratio ED50 of UK-12130 to that of compound during separate electroshock experiments; type: functional
Mus musculus [2] = assay: Effective dose of perorally administered, that gives protection against max electroshock in mice; type: functional; details: po
Method in brief: (§1)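 Male mice of 18–28 g, with weights within ±2 g of the assay mean, in groups of ten. Vehicle controls were included. Corneal electrodes delivered 200 ms at 20 mA (mean weight ≤20 g) or 25 mA, the current giving maximal tonic extensor convulsion in untreated mice.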

[3] = Concentration producing 50% inhibition of carbonic anhydrase taken from mouse erythrocytes
Method in brief: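 Colorimetric assay, modified from Philpot and Philpot, run in an ice bath with about 2 enzyme units. Inhibitor was preincubated with enzyme for 5 min before substrate was added. Activity was expressed as EU = (T0 − T)/T from the uncatalyzed and catalyzed reaction times in seconds. The 50% inhibitory concentration was read graphically.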

Mus musculus [4] = assay: Effective dose of perorally administered compound that gives protection against max electroshock in mice; inactive; type: functional, organism-based
Method in brief: as §1, with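 “ten. Compound was ball-milled in 0.1% (v/v) Tween-80 in saline and given by gavage at 2.5, 6.25 and 16 mg/kg, 2 h before shock.” for “ten.”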

[5] = Dissociation constant in water; type: physicochemical
[6] = Dissociation constant in 30% aqueous methanol; type: physicochemical

Row | SMILES | Ratio [1] | ED50 (Mus musculus [2]) | further results
1 | NS(=O)(=O)c1ccc([S+]([O-])c2cccc(Cl)c2)s1 (centres undefined) | 1.75 | 4 mg/kg | 
2 | COc1ccc(S(=O)(=O)c2ccc(S(N)(=O)=O)s2)cc1 | 1 | 6 mg/kg | 
3 | Cc1ccc(Sc2ccc(S(N)(=O)=O)s2)cc1 | < 0.2 | > 40 mg/kg | 
4 | NS(=O)(=O)c1ccc([S+]([O-])c2cccc(F)c2)s1 (centres undefined) | 3.2 | 2.5 mg/kg | 
5 | COC1CCN(S(=O)(=O)c2ccc(S(N)(=O)=O)c(Cl)c2)CC1 |  |  | Concentration [3]: 190 nM
6 | NS(=O)(=O)c1cc(Br)c(Sc2ccccc2)s1 |  |  | ED50 (Mus musculus [4]): inactive
7 | NS(=O)(=O)c1ccc(S(=O)(=O)c2cccc(F)c2)s1 | 3.5 | 2 mg/kg | 
8 | NS(=O)(=O)c1ccc(S(=O)(=O)c2ccc(F)cc2)s1 | 4 | 2 mg/kg | pKa [5]: 8.29; Concentration [3]: 9 nM
9 | COc1ccc([S+]([O-])c2ccc(S(N)(=O)=O)s2)cc1 (centres undefined) | < 1.3 | > 6 mg/kg | 
10 | Cc1ccc([S+]([O-])c2ccc(S(N)(=O)=O)s2)cc1 (centres undefined) | < 1.3 | > 6 mg/kg | 
11 | NS(=O)(=O)c1ccc(Sc2ccc(Br)cc2)s1 | < 1.2 | > 6 mg/kg | 
12 | NS(=O)(=O)c1ccc(Sc2cccc(F)c2)s1 | < 1.3 | > 6 mg/kg | 
13 | NS(=O)(=O)c1ccc(S(=O)(=O)c2ccc(Br)cc2)s1 | 1.75 | 4 mg/kg | 
14 | NS(=O)(=O)c1cc(Cl)c([S+]([O-])c2ccccc2)s1 (centres undefined) | < 1.3 | > 6 mg/kg | 
15 | NS(=O)(=O)c1ccc(S(=O)(=O)c2ccc3ccccc3c2)s1 | 0.75 | 8 mg/kg | 
16 | CS(=O)(=O)c1ccc(Sc2ccc(S(N)(=O)=O)s2)cc1 | 1.4 | 5 mg/kg | 
17 | CC(=O)Nc1ccc(Sc2sc(S(N)(=O)=O)cc2Cl)cc1 |  |  | ED50 (Mus musculus [4]): inactive
18 | CC(=O)Nc1ccc(S(=O)(=O)c2ccc(S(N)(=O)=O)s2)cc1 | 4 | 2 mg/kg | 
19 | NS(=O)(=O)c1cc(Cl)c(Sc2ccccc2)s1 |  |  | ED50 (Mus musculus [4]): inactive
20 | CC(C)(C)c1ccc(Sc2ccc(S(N)(=O)=O)s2)cc1 |  |  | ED50 (Mus musculus [4]): inactive
21 | NS(=O)(=O)c1ccc(Sc2ccc(F)cc2)s1 | 1 | 7 mg/kg | 

Row | SMILES | Ratio [1] | ED50 (Mus musculus [2]) | further results
22 | NS(=O)(=O)c1sc(Sc2ccccc2)cc1Cl |  |  | ED50 (Mus musculus [4]): inactive
23 | NS(=O)(=O)c1ccc([S+]([O-])c2ccccc2)s1 (centres undefined) | 3.5 | 2 mg/kg | 
24 | CC(C)C(=O)Nc1ccc(Sc2ccc(S(N)(=O)=O)s2)cc1 |  |  | ED50 (Mus musculus [4]): inactive
25 | CC(C)C(=O)Nc1ccc(S(=O)(=O)c2ccc(S(N)(=O)=O)s2)cc1 | 2 | 4 mg/kg | 
26 | NS(=O)(=O)c1ccc(Sc2ccc(Cl)cc2)s1 | 2 | 3 mg/kg | Concentration [3]: 3 nM; pKa [6]: 9.19
27 | NS(=O)(=O)c1ccc([S+]([O-])c2ccc(Br)cc2)s1 (centres undefined) | 1.4 | 5 mg/kg | 
28 | CN(C)S(=O)(=O)c1ccc(S(=O)(=O)c2ccc(S(N)(=O)=O)s2)cc1 |  |  | ED50 (Mus musculus [4]): inactive
29 | NS(=O)(=O)c1sc(S(=O)(=O)c2ccccc2)cc1Cl | 0.2 | 33 mg/kg | 
30 | NS(=O)(=O)c1ccc(S(=O)(=O)c2ccc(O)cc2)s1 |  |  | ED50 (Mus musculus [4]): inactive
31 | NS(=O)(=O)c1ccc(Sc2cccc(C(F)(F)F)c2)s1 | 1.3 | 6 mg/kg | 
32 | CC(C)(C)c1ccc(S(=O)(=O)c2ccc(S(N)(=O)=O)s2)cc1 |  |  | ED50 (Mus musculus [4]): inactive
33 | Nc1ccc(Sc2ccc(S(N)(=O)=O)s2)cc1 | 1 | 7 mg/kg | 
34 | CS(=O)(=O)c1ccc(S(=O)(=O)c2ccc(S(N)(=O)=O)s2)cc1 | 1.75 | 4 mg/kg | 
35 | CC(=O)c1cccc(S(=O)(=O)c2ccc(S(N)(=O)=O)s2)c1 | 2.3 | 3 mg/kg | 
36 | CC(=O)Nc1ccc(Sc2cc(Cl)c(S(N)(=O)=O)s2)cc1 | 1.4 | 5 mg/kg | 
37 | NS(=O)(=O)c1ccc(S(=O)(=O)c2ccccc2)s1 | 3.5 | 2 mg/kg | 
38 | NS(=O)(=O)c1ccc(S(=O)(=O)c2ccccc2)cc1 | 0.9 | 10 mg/kg | pKa [5]: 9.1; Concentration [3]: 64 nM
39 | CS(=O)(=O)c1ccc([S+]([O-])c2ccc(S(N)(=O)=O)s2)cc1 (centres undefined) | < 0.4 | > 16 mg/kg | 
40 | NS(=O)(=O)c1ccc(S(=O)(=O)c2ccc(Cl)cc2)s1 | 2.3 | 3 mg/kg | 
41 | Cc1ccccc1S(=O)(=O)c1ccc(S(N)(=O)=O)s1 | 1.2 | 6 mg/kg | 
42 | NS(=O)(=O)c1ccc(Sc2cccc(Cl)c2)s1 | < 1.2 | > 6 mg/kg | 

Row | SMILES | Ratio [1] | ED50 (Mus musculus [2]) | further results
43 | CC(=O)Nc1nnc(S(N)(=O)=O)s1 [ACETAZOLAMIDE] |  | 36 mg/kg | Concentration [3]: 20 nM
44 | COc1ccc(Sc2ccc(S(N)(=O)=O)s2)cc1 | < 0.2 | > 40 mg/kg | 
45 | NS(=O)(=O)c1ccc(Sc2ccc3ccccc3c2)s1 |  |  | ED50 (Mus musculus [4]): inactive
46 | Cc1cc(S(N)(=O)=O)sc1S(=O)(=O)c1ccccc1 | 2.7 | 3 mg/kg | 
47 | NC(=O)c1ccc(S(=O)(=O)c2ccc(S(N)(=O)=O)s2)cc1 | 2 | 4 mg/kg | 
48 | CC(=O)Nc1ccc(Sc2ccc(S(N)(=O)=O)s2)cc1 | 1.1 | 9 mg/kg | 
49 | NS(=O)(=O)c1cc(Br)c(S(=O)(=O)c2ccccc2)s1 | 2.3 | 3 mg/kg | pKa [5]: 7.98; Concentration [3]: 4.2 nM
50 | Cc1ccc(S(=O)(=O)c2ccc(S(N)(=O)=O)s2)cc1 | 0.8 | 8 mg/kg | 
51 | NS(=O)(=O)c1ccc([S+]([O-])c2ccc(Cl)cc2)s1 (centres undefined) | 3.5 | 2 mg/kg | pKa [5]: 8.57; Concentration [3]: 26 nM
52 | NS(=O)(=O)c1cc(Cl)c(S(=O)(=O)c2ccccc2)s1 | 2.3 | 3 mg/kg | 
53 | NS(=O)(=O)c1ccc(Sc2ccc(O)cc2)s1 |  |  | ED50 (Mus musculus [4]): inactive
54 | Cc1ccccc1Sc1ccc(S(N)(=O)=O)s1 | < 0.5 | > 16 mg/kg | 
55 | CC(=O)Nc1ccc(S(=O)(=O)c2cc(Cl)c(S(N)(=O)=O)s2)cc1 | < 1.3 | > 6 mg/kg | 
56 | NS(=O)(=O)c1ccc(Sc2ccccc2)s1 | 0.3 | 19 mg/kg | 
57 | CSc1ccc(Sc2ccc(S(N)(=O)=O)s2)cc1 | 1.75 | 4 mg/kg | 
58 | CN(C)S(=O)(=O)c1ccc(Sc2ccc(S(N)(=O)=O)s2)cc1 | < 1.3 | > 6 mg/kg | 
59 | CC(=O)Nc1ccc([S+]([O-])c2ccc(S(N)(=O)=O)s2)cc1 (centres undefined) | 1.5 | 4 mg/kg | 
60 | NS(=O)(=O)c1ccc([S+]([O-])c2ccc(F)cc2)s1 (centres undefined) | 2 | 3 mg/kg | 
61 | CC(=O)Nc1ccc(S(=O)(=O)c2sc(S(N)(=O)=O)cc2Cl)cc1 | 1.3 | 6 mg/kg | 
62 | Nc1ccc(S(=O)(=O)c2ccc(S(N)(=O)=O)s2)cc1 | 3.5 | 2 mg/kg | 
63 | NS(=O)(=O)c1ccc(S(=O)(=O)c2cccc(C(F)(F)F)c2)s1 | 1.6 | 5 mg/kg | 

Reference: ChEMBL document CHEMBL1121682, “Cerebrovasodilatation through selective inhibition of the enzyme carbonic anhydrase. 3. 5-(Arylthio)-, 5-(arylsulfinyl)-, and 5-(arylsulfonyl)thiophene-2-sulfonamides” (J Med Chem, 1981)
